The values below come from ChEMBL document CHEMBL1132720 (J Med Chem, 1999).

Molecules are shown by their SMILES. Activity calls are given as the source filed them. No cut-off for these calls is given here.

Assay type in all cases: functional, cell membranes
In experiment [1] the target is T1, P2Y purinoceptor 1 (Meleagris gallopavo, UniProt P49652). The experiment in a line: In vitro antagonist activity at P2Y1 receptor in turkey erythrocyte membranes. The method, boiled down:
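[3H]inositol-labeled turkey erythrocyte ghosts in pH 7.0 Hepes medium with 1 μM GTPγS were incubated 5 min at 30 °C with test nucleotide plus 10 nM 2-MeSADP. Total [3H]inositol phosphates were separated by anion-exchange. Maximal inhibition is 100 minus residual stimulation at the highest concentration; n = 3 unless stated. "No effect" means none at 100 μM.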

The target in experiment [2] is P2Y purinoceptor 1 (Meleagris gallopavo) (UniProt P49652). The experiment in a line: In vitro agonist activity at P2Y1 receptor in turkey erythrocyte membranes; No effect at 100 uM.
Experiment [3] has the same target. The experiment in a line: Antagonist activity for inhibition of PLC elicited by 10 nM 2-MeSADP at P2Y purinoceptor 1 in turkey erythrocyte membranes. The method, boiled down: (§1)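 [3H]inositol-labeled turkey erythrocyte ghosts in pH 7.0 Hepes medium with 1 μM GTPγS were incubated 5 min at 30 °C with test nucleotide plus 10 nM 2-MeSADP. Total [3H]inositol phosphates were separated by anion-exchange. […] Maximal inhibition is 100 minus residual stimulation at the highest concentration; n = 3 unless stated. "No effect" means none at 100 μM.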

Experiment [4] shares this target. The experiment in a line: Agonist activity for stimulation of PLC at P2Y purinoceptor 1 in the turkey erythrocyte membranes.
Experiment [5] addresses T1, P2Y purinoceptor 1. The experiment in a line: Concentration at which 50% of the maximal effect (stimulation of PLC at P2Y1 receptor in the turkey erythrocyte membranes) is reached.
Experiment [6] concerns the target P2Y purinoceptor 1 (Meleagris gallopavo) (UniProt P49652). Briefly: Antagonist activity for inhibition of PLC elicited by 10 nM 2-MeSADP at P2Y purinoceptor 1 in the turkey erythrocyte membranes; No effect. The method, boiled down: as §1
Experiment [7] has as its target T1, P2Y purinoceptor 1. Briefly: Concentration at which 50% of the maximal effect (stimulation of PLC at P2Y1 receptor in the turkey erythrocyte membranes) is reached; Low potency agonist.
In experiment [8] the target is P2Y purinoceptor 1 (Meleagris gallopavo) (UniProt P49652). The experiment in a line: Antagonist activity for inhibition of PLC elicited by 10 nM 2-MeSADP at P2Y purinoceptor 1 in the turkey erythrocyte membranes; No effect, low potency. The method, boiled down:
as §1

T1 sequence (P49652 whole entry): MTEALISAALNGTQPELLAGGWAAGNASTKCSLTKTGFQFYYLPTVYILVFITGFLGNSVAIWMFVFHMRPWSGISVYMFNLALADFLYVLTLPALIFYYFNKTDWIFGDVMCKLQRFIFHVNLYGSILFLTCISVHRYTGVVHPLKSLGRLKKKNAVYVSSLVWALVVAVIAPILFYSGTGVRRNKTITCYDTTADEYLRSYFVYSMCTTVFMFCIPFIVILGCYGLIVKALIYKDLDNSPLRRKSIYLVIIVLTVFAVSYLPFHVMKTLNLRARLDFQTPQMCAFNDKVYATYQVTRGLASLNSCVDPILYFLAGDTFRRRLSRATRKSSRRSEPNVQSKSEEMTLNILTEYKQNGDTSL
Chain of P2Y purinoceptor 1 (Meleagris gallopavo) (P49652 whole entry): as above

`CCSc1nc(NC)c2ncn([C@H]3C[C@H](OP(=O)(O)O)[C@@H](COP(=O)(O)O)O3)c2n1` showed a 50% inhibitory concentration (IC50) at P2Y purinoceptor 1 [1] of 980 nM. Moreover, the Increase result in experiment [2] is “inactive”. The same compound had an inhibition in experiment [3] of 94%.
`CNc1nc(SC)nc2c1ncn2[C@H]1C[C@H](OP(=O)(O)O)[C@@H](COP(=O)(O)O)O1` returned an IC50 at P2Y purinoceptor 1 [1] of 362 nM. In experiment [4], the Increase was found to be 6%. The compound also showed an inhibition in experiment [3] of 94%.
In turn, `CNc1nc(N)nc2c1ncn2[C@H]1C[C@H](OP(=O)(O)O)[C@@H](COP(=O)(O)O)O1` gave an IC50 on P2Y purinoceptor 1 [1] of 1850 nM. In addition, the Increase in experiment [4] worked out at 4%. The inhibition in experiment [3] came out at 96%.
For `C=Cc1nc2c(N)ncnc2n1[C@H]1C[C@H](OP(=O)(O)O)[C@@H](COP(=O)(O)O)O1`, on P2Y purinoceptor 1 [1], the IC50 is 30700 nM. The Increase result in experiment [2] was “inactive”. In experiment [3], this compound came in with an inhibition of 59%.
`Nc1ncnc2c1ncn2[C@@H]1CO[C@H](COP(=O)(O)O)[C@@H](OP(=O)(O)O)C1`: the EC50 at P2Y purinoceptor 1 [5] came out at 2990 nM. This compound also came in with an Increase in experiment [4] of 100%. Besides, the inhibition result in experiment [6] is “inactive”.
Consider `COc1nc2c(N)ncnc2n1[C@H]1C[C@H](OP(=O)(O)O)[C@@H](COP(=O)(O)O)O1`, for which the Increase result in experiment [2] is “inactive”. In experiment [6], the inhibition result is “inactive”.
As to `COP(=O)(O)OC[C@H]1O[C@@H](n2cnc3c(N)ncnc32)C[C@@H]1OP(=O)(O)OC`, in experiment [2], the Increase entry was “inactive”. For the same compound, the inhibition entry in experiment [6] was “inactive”.
For the compound `[N-]=[N+]=N[C@H]1[C@@H](OP(=O)(O)O)[C@H](n2cnc3c(N)ncnc32)O[C@@H]1COP(=O)(O)O`, the EC50 entry on P2Y purinoceptor 1 [7] was “Partial agonist”. Also, in experiment [4], the Increase stood at 46%. Moreover, in experiment [6], the inhibition result is “inactive”.
Consider `CNc1nc2c(N)ncnc2n1[C@H]1C[C@H](OP(=O)(O)O)[C@@H](COP(=O)(O)O)O1`, for which the Increase entry in experiment [2] was “inactive”. Also, the inhibition entry in experiment [8] is “inactive”.
On to `CCSc1nc(N)c2ncn([C@H]3C[C@H](OP(=O)(O)O)[C@@H](COP(=O)(O)O)O3)c2n1`, for which it took 1980 nM to reach a half-maximal effect on P2Y purinoceptor 1 [5] (EC50). On P2Y purinoceptor 1 [1], this compound had an IC50 of 4590 nM. Besides, the Increase in experiment [4] was determined as 16%. In addition, the inhibition in experiment [3] amounted to 84%.
On to `[N-]=[N+]=N[C@H]1[C@@H](OP(=O)(O)O)[C@H](n2cnc3c(N)ncnc32)O[C@@H]1COP(=O)(O)OP(=O)(O)OP(=O)(O)O`, for which the EC50 entry at P2Y purinoceptor 1 [7] is listed as “Partial agonist”. Also, in experiment [4], the Increase was 49%. For the same compound, the inhibition result in experiment [8] is “inactive”.
On to `CCCSc1nc(N)c2ncn([C@H]3C[C@H](OP(=O)(O)O)[C@@H](COP(=O)(O)O)O3)c2n1`, for which, at P2Y purinoceptor 1 [5], the EC50 was found to be 1710 nM. This compound returned an Increase in experiment [4] of 53%. The inhibition in experiment [3] was found to be 46%.
In turn, `Nc1nc(Cl)nc2c1ncn2[C@H]1C[C@H](OP(=O)(O)O)[C@@H](COP(=O)(O)O)O1` returned an Increase in experiment [4] of 19%. Moreover, the inhibition in experiment [3] was 80%.
As to `Nc1ncnc2c1ncn2[C@H]1C[C@H](O)[C@@H](COP(=O)(O)O)[S+]1[O-]` (stereo partly specified), in experiment [2], the Increase entry was “inactive”. For the same compound, the inhibition result in experiment [6] was “inactive”.
On P2Y purinoceptor 1 [1], `CNc1ccnc2c1ncn2[C@H]1C[C@H](OP(=O)(O)O)[C@@H](COP(=O)(O)O)O1` had an IC50 of 904 nM. Also, the Increase entry in experiment [2] was “inactive”. This compound also returned an inhibition in experiment [3] of 96%.
As for `CNc1ncnc2c1ncn2[C@H]1C[C@@H]2OP(=O)(O)OP(=O)(O)OC[C@H]2O1`, the Increase result in experiment [2] was “inactive”. Also, in experiment [8], the inhibition result was “inactive”.
`CSc1nc(N)c2ncn([C@H]3C[C@H](OP(=O)(O)O)[C@@H](COP(=O)(O)O)O3)c2n1` displayed an IC50 on P2Y purinoceptor 1 [1] of 1890 nM. This compound showed an Increase in experiment [4] of 22%. The inhibition in experiment [3] amounted to 78%.
For `CNc1nc(I)nc2c1ncn2[C@H]1C[C@H](OP(=O)(O)O)[C@@H](COP(=O)(O)O)O1`, on P2Y purinoceptor 1 [5], the EC50 stood at 4440 nM. This compound also displayed an IC50 against P2Y purinoceptor 1 [1] of 891 nM. The Increase in experiment [4] worked out at 13%. The compound also returned an inhibition in experiment [3] of 87%.
On P2Y purinoceptor 1 [1], `CNc1nc(Cl)nc2c1ncn2[C@H]1C[C@H](OP(=O)(O)O)[C@@H](COP(=O)(O)O)O1` gave an IC50 of 206 nM. Moreover, the Increase result in experiment [2] is “inactive”. Also, the inhibition in experiment [3] was determined as 95%.
Compound `CNc1ncnc2c1ncn2[C@H]1C[C@@H]2OP(=O)(O)OP(=O)(O)OP(=O)(O)OP(=O)(O)OC[C@H]2O1` registered an EC50 on P2Y purinoceptor 1 [5] of 20 nM. The IC50 at P2Y purinoceptor 1 [1] was 158 nM. In experiment [4], the Increase was 14%. In experiment [3], this compound yielded an inhibition of 87%.
On to `CSc1nc2c(N)ncnc2n1[C@H]1C[C@H](OP(=O)(O)O)[C@@H](COP(=O)(O)O)O1`, for which the Increase entry in experiment [2] was “inactive”. Further, in experiment [8], the inhibition result was “inactive”.
Take `Nc1ncnc2c1ncn2[C@H]1C[C@H](OP(=O)(O)O)[C@@H](COP(=O)(O)O)O1`: the Increase in experiment [4] was found to be 12%. The same compound gave an inhibition in experiment [3] of 87%.
Compound `Nc1ncnc2c1ncn2[C@@H]1O[C@H](COP(=O)(O)O)[C@@H](OP(=O)(O)O)[C@H]1O` registered an EC50 on P2Y purinoceptor 1 [5] of 2340 nM. The same compound displayed an IC50 against P2Y purinoceptor 1 [1] of 14900 nM. In addition, the Increase in experiment [4] came to 44%. Besides, the inhibition in experiment [3] came to 56%.
As to `CCCSc1nc(NC)c2ncn([C@H]3C[C@H](OP(=O)(O)O)[C@@H](COP(=O)(O)O)O3)c2n1`, on P2Y purinoceptor 1 [1], the IC50 amounted to 449 nM. In experiment [4], the Increase was determined as 7%. Further, the inhibition in experiment [3] amounted to 94%.
On to `Cc1cn([C@H]2C[C@H](OP(=O)(O)O)[C@@H](COP(=O)(O)O)O2)c(=O)[nH]c1=O`, for which the Increase entry in experiment [2] was “inactive”. In addition, the inhibition entry in experiment [6] is “inactive”.
Compound `Nc1ncnc2c1ncn2[C@@H]1C[C@H](COP(=O)(O)O)[C@@H](OP(=O)(O)O)C1` had an EC50 on P2Y purinoceptor 1 [5] of 7210 nM. The compound also gave an IC50 against P2Y purinoceptor 1 [1] of 2530 nM. In experiment [4], this compound yielded an Increase of 27%. For the same compound, the inhibition in experiment [3] is 73%.
In the case of `CNc1nc(N)nc2c1ncn2[C@@H]1C[C@H](COP(=O)(O)O)[C@@H](OP(=O)(O)O)C1`, on P2Y purinoceptor 1 [5], the response was half-maximal at 6490 nM (EC50). For the same compound, at P2Y purinoceptor 1 [1], the IC50 stood at 5420 nM. In experiment [4], this compound displayed an Increase of 26%. Also, the inhibition in experiment [3] came out at 74%.
For the compound `Cc1nc2c(N)ncnc2n1[C@H]1C[C@H](OP(=O)(O)O)[C@@H](COP(=O)(O)O)O1`, the IC50 against P2Y purinoceptor 1 [1] was 75100 nM. The Increase result in experiment [2] is “inactive”. In addition, in experiment [3], the inhibition came to 53%.
Consider `O=c1ccn([C@H]2C[C@H](OP(=O)(O)O)[C@@H](COP(=O)(O)O)O2)c(=O)[nH]1`, for which the Increase result in experiment [2] was “inactive”. The inhibition entry in experiment [6] was “inactive”.
In the case of `Nc1nc2c(ncn2[C@H]2C[C@H](OP(=O)(O)O)[C@@H](COP(=O)(O)O)O2)c(=O)[nH]1`, the IC50 on P2Y purinoceptor 1 [1] stood at 14900 nM. Besides, the Increase entry in experiment [2] is “inactive”. Moreover, in experiment [3], the inhibition stood at 93%.
Compound `Nc1ncnc2c1ncn2[C@H]1C[C@H](OP(=O)(O)O)[C@@H](COCP(=O)(O)O)O1` came in with an EC50 on P2Y purinoceptor 1 [5] of 27700 nM. The IC50 against P2Y purinoceptor 1 [1] is 19600 nM. Further, in experiment [4], the Increase amounted to 22%. Also, the inhibition in experiment [3] is 78%.
On to `C=CCSc1nc(NC)c2ncn([C@H]3C[C@H](OP(=O)(O)O)[C@@H](COP(=O)(O)O)O3)c2n1`, for which inhibition at P2Y purinoceptor 1 [1] was half-maximal at 475 nM (IC50). For the same compound, in experiment [2], the Increase entry was “inactive”. In experiment [3], the inhibition came out at 97%.
As to `O=c1[nH]c(=O)n([C@H]2C[C@H](OP(=O)(O)O)[C@@H](COP(=O)(O)O)O2)cc1F`, the Increase entry in experiment [2] was “inactive”. In addition, the inhibition result in experiment [6] was “inactive”.
On to `Nc1ncnc2c1ncn2[C@H]1C[C@H](OP(=O)(O)O)[C@@H](COP(=O)(O)O)S1`, for which the response at P2Y purinoceptor 1 [5] was half-maximal at 12200 nM (EC50). The compound further registered an Increase in experiment [4] of 56%. The same compound came in with an inhibition in experiment [3] of 38%.
The compound `CCCCCCSc1nc(NC)c2ncn([C@H]3C[C@H](OP(=O)(O)O)[C@@H](COP(=O)(O)O)O3)c2n1` returned an IC50 at P2Y purinoceptor 1 [1] of 3370 nM. In addition, the Increase entry in experiment [2] is “inactive”. In experiment [3], this compound showed an inhibition of 100%.
With `Nc1ccn([C@H]2C[C@H](OP(=O)(O)O)[C@@H](COP(=O)(O)O)O2)c(=O)n1`, the Increase result in experiment [2] is “inactive”. Further, in experiment [6], the inhibition entry is “inactive”.
The compound `CONc1ncnc2c1ncn2[C@H]1C[C@H](OP(=O)(O)O)[C@@H](COP(=O)(O)O)O1` registered an IC50 against P2Y purinoceptor 1 [1] of over 100000 nM. In addition, in experiment [2], the Increase entry is “inactive”. In addition, the inhibition entry in experiment [8] is “inactive”.
